Assay results reported in ChEMBL document CHEMBL3112441, “Synthesis, anticonvulsant activity and molecular properties prediction of dialkyl 1-(di(ethoxycarbonyl)methyl)-2,6-dimethyl-4-substituted-1,4-dihydropyridine-3,5-dicarboxylates” (Eur J Med Chem, 2014).

Columns and labels:
[1] = system: Rattus norvegicus; test: Anticonvulsant activity in Wistar albino rat assessed as protection against maximal electroshock-induced electroconvulsive seizures at 10 mg/kg, po pretreated for 1 hr followed by maximal electroshock challenge relative to control; format: functional
In short: (§1)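 Adult male Wistar rats (150–250 g), six per group, dosed orally 10 mg/kg as suspension in 0.5% sodium carboxymethylcellulose; vehicle control. After 1 h, maximal electroshock of 150 mA for 0.2 s was given via corneal electrodes. Duration of hind limb extension was recorded, and its abolition or reduction was taken as the anticonvulsant index. Values are mean ± SEM, n = 6, analysed by one-way ANOVA with Dunnett's test.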

[2] = system: Mus musculus; test: Toxicity in Swiss albino mouse up to 100 mg/kg, po measured over 7 days; format: organism-based; parameters: dose 100 mg/kg, route oral; settings: in vivo, 168 h
In short: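 Acute oral toxicity followed OECD-425. Swiss albino mice (18–20 g), 5 per group, were dosed orally at different levels and observed for death over seven days.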

[3] = system: Rattus norvegicus; test: Anticonvulsant activity in Wistar albino rat assessed as protection against […] at 10 mg/kg, po pretreated for 1 hr followed by pentylenetetrazole challenge measured over 300 secs relative to control; format: functional
[4] = system: Rattus norvegicus; test: Anticonvulsant activity in Wistar albino rat assessed as protection against subcutaneous pentylenetetrazole-induced seizures by measuring latency period at 10 mg/kg, po pretreated for 1 hr followed by pentylenetetrazole challenge measured over 300 secs (reference value: 72 +/- 2 secs); format: functional
[5] = system: Rattus norvegicus; test: Anticonvulsant activity in Wistar albino rat assessed as protection against maximal electroshock-induced seizures by measuring duration of limb extension at 10 mg/kg, po pretreated for 1 hr followed by maximal electroshock challenge (reference value: 16 +/- 1 secs); format: functional; in short: as §1
[6] = system: Rattus norvegicus; test: Anticonvulsant activity in Wistar albino rat assessed as protection against subcutaneous pentylenetetrazole-induced seizures by measuring latency period at 5 mg/kg, ip pretreated for 1 hr followed by pentylenetetrazole challenge measured over 300 secs (reference value: 72 +/- 2 secs); format: functional
[7] = system: Rattus norvegicus; test: Anticonvulsant activity in Wistar albino rat assessed as protection against subcutaneous pentylenetetrazole-induced mortality at 5 mg/kg, ip pretreated for 1 hr followed by pentylenetetrazole challenge measured over 300 secs relative to control; format: functional; settings: sc
[8] = system: Rattus norvegicus; test: Anticonvulsant activity in Wistar albino rat assessed as protection against subcutaneous pentylenetetrazole-induced seizures by measuring latency period at 30 mg/kg, po pretreated for 1 hr followed by pentylenetetrazole challenge measured over 300 secs (reference value: 72 +/- 2 secs); format: functional
[9] = system: Rattus norvegicus; test: Anticonvulsant activity in Wistar albino rat assessed as protection against maximal electroshock-induced seizures by measuring duration of limb extension at 30 mg/kg, po pretreated for 1 hr followed by maximal electroshock challenge (reference value: 16 +/- 1 secs); format: functional
[10] = system: Rattus norvegicus; test: Anticonvulsant activity in Wistar albino rat assessed as protection against subcutaneous pentylenetetrazole-induced mortality at 30 mg/kg, po pretreated for 1 hr followed by pentylenetetrazole challenge relative to control; format: functional
[11] = system: Rattus norvegicus; test: Anticonvulsant activity in Wistar albino rat assessed as protection against maximal electroshock-induced electroconvulsive seizures at 30 mg/kg, po pretreated for 1 hr followed by maximal electroshock challenge relative to control; format: functional

Row | SMILES | Activity [1] | Activity [2] | mortality at 10 mg/kg [3] | Time [4] | Time [5] | Time [6] | mortality at 5 mg/kg [7] | Time [8] | Time [9] | mortality at 30 mg/kg [10] | Activity [11]
1 | CCOC(=O)C(C(=O)OCC)N1C(C)=C(C(=O)OC)CC(C(=O)OC)=C1C | 14.5% | Non-toxic | 0% | 126 s | 13 s | – | – | – | – | – | –
2 | CCOC(=O)C1=C(C)N(C(C(=O)OCC)C(=O)OCC)C(C)=C(C(=O)OCC)C1 | 41.6% | Non-toxic | 0% | 192 s | 9 s | – | – | – | – | – | –
3 | CCOC(=O)C(C(=O)OCC)N1C(C)=C(C(=O)OC)C(c2ccccc2)C(C(=O)OC)=C1C | 25% | Non-toxic | 33.3% | >300 s | 12 s | – | – | – | – | – | –
4 | CCOC(=O)C1=C(C)N(C(C(=O)OCC)C(=O)OCC)C(C)=C(C(=O)OCC)C1c1ccccc1 | 16.6% | Non-toxic | 0% | 283 s | 13 s | – | – | – | – | – | –
5 | CCOC(=O)C(C(=O)OCC)N1C(C)=C(C(=O)OC)C(c2ccccc2[N+](=O)[O-])C(C(=O)OC)=C1C | 39.6% | Non-toxic | 0% | 295 s | 10 s | – | – | – | – | – | –
6 | CCOC(=O)C1=C(C)N(C(C(=O)OCC)C(=O)OCC)C(C)=C(C(=O)OCC)C1c1ccccc1[N+](=O)[O-] | 22.9% | Non-toxic | 0% | 230 s | 12 s | – | – | – | – | – | –
7 | CCOC(=O)C(C(=O)OCC)N1C(C)=C(C(=O)OC)C(Cc2ccccc2)C(C(=O)OC)=C1C | 14.5% | Non-toxic | 33.3% | 285 s | 14 s | – | – | – | – | – | –
8 | CCOC(=O)C1=C(C)N(C(C(=O)OCC)C(=O)OCC)C(C)=C(C(=O)OCC)C1Cc1ccccc1 | 10.4% | Non-toxic | 66.6% | 265 s | 14 s | – | – | – | – | – | –
9 | CCOC(=O)C(C(=O)OCC)N1C(C)=C(C(=O)OC)C(CCc2ccccc2)C(C(=O)OC)=C1C | 20.8% | Non-toxic | 66.6% | >300 s | 13 s | – | – | – | – | – | –
10 | CCOC(=O)C1=C(C)N(C(C(=O)OCC)C(=O)OCC)C(C)=C(C(=O)OCC)C1CCc1ccccc1 | 8.3% | Non-toxic | 33.3% | 246 s | 15 s | – | – | – | – | – | –
11 | CCOC(=O)C(C(=O)OCC)N1C(C)=C(C(=O)OC)C(/C=C/c2ccccc2)C(C(=O)OC)=C1C | 41.6% | Non-toxic | 100% | 268 s | 9 s | – | – | – | – | – | –
12 | CCOC(=O)C1=C(C)N(C(C(=O)OCC)C(=O)OCC)C(C)=C(C(=O)OCC)C1/C=C/c1ccccc1 | 22.9% | Non-toxic | 0% | >300 s | 12 s | – | – | – | – | – | –
13 | CCOC(=O)C(C(=O)OCC)N1C(C)=C(C(=O)OC)C(/C=C/c2ccc([N+](=O)[O-])cc2)C(C(=O)OC)=C1C | 52.1% | Non-toxic | 0% | >300 s | 7 s | – | – | – | – | – | –
14 | CCOC(=O)C1=C(C)N(C(C(=O)OCC)C(=O)OCC)C(C)=C(C(=O)OCC)C1/C=C/c1ccc([N+](=O)[O-])cc1 | 50% | Non-toxic | 0% | >300 s | 8 s | – | – | – | – | – | –
15 | CN1C(=O)CN=C(c2ccccc2)c2cc(Cl)ccc21 [DIAZEPAM] | – | – | – | – | – | 266 s | 66.6% | – | – | – | –
16 | COC(=O)C1=C(C)NC(C)=C(C(=O)OC)C1c1ccccc1[N+](=O)[O-] [NIFEDIPINE] | – | – | – | – | – | – | – | 215 s | 7 s | 33.3% | 56.8%
17 | O=C1NC(=O)C(c2ccccc2)(c2ccccc2)N1 [PHENYTOIN] | – | – | – | – | – | – | – | – | 6 s | – | 62.5%
